Measurements published in ChEMBL document CHEMBL1135716, “A three-dimensional quantitative structure-activity relationship study of heparin-binding epidermal growth factor shedding inhibitors using comparative molecular field analysis” (J Med Chem, 2002).

Experiment: Heparin-binding epidermal growth factor (HB-EGF) shedding inhibition
Procedure, shortened: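 Cell-based shedding assay using HT-1080 fibrosarcoma transfectants that express human placental alkaline phosphatase-tagged HB-EGF. Cells were grown 24 h at 2×10^5/well in MEM with 10% FCS, washed, and preincubated 30 min with compound in MEM containing 1% DMSO. They were then stimulated with 60 nM TPA for 60 min. Supernatant was heated 10 min at 65 °C, then given p-nitrophenyl phosphate substrate (pH 9.8) for 2 h, and A405 was read. IC50 was taken from a concentration series.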

| IC50 | Compound |
| --- | --- |
| 210 nM | CCOCCCOc1ccc(S(=O)(=O)N2Cc3cc(O)c(O)cc3C[C@@H]2C(=O)NO)cc1 |
| 20000 nM | NS(=O)(=O)c1ccc(-c2ccc(S(=O)(=O)N3Cc4ccccc4C[C@@H]3C(=O)NO)cc2)cc1 |
| 830 nM | Cc1ccc(S(=O)(=O)N2Cc3ccccc3C[C@@H]2C(=O)NO)cc1 |
| 5400 nM | Cc1ccc(S(=O)(=O)N2Cc3cc(O)c(O)cc3C[C@@H]2C(=O)NO)s1 |
| 1100 nM | C=Cc1ccc(S(=O)(=O)N2Cc3nccnc3C[C@@H]2C(=O)NO)cc1 |
| 570 nM | COc1ccc(S(=O)(=O)N2Cc3cc(NC(=O)[C@H](N)Cc4ccccc4)ccc3C[C@@H]2C(=O)NO)cc1 |
| 6900 nM | O=C(NO)[C@H]1Cc2nccnc2CN1S(=O)(=O)c1cccnc1 |
| 70000 nM | O=C(NO)[C@H]1Cc2nccnc2CN1S(=O)(=O)c1ccc([N+](=O)[O-])cc1 |
| 1500 nM | O=C(NO)[C@H]1Cc2nccnc2CN1S(=O)(=O)c1ccc(-c2ccccc2)cc1 |
| 730 nM | COc1ccc(S(=O)(=O)N2Cc3cc(O)c(O)cc3C[C@@H]2C(=O)NO)cc1 |
| 6700 nM | COc1ccc(CCS(=O)(=O)N2Cc3nccnc3C[C@@H]2C(=O)NO)cc1 |
| 1290 nM | O=C(NO)[C@H]1Cc2cc(O)c(O)cc2CN1S(=O)(=O)c1ccc(-c2ccccc2)cc1 |
| 7700 nM | CCCCCC(=O)Nc1ccc(S(=O)(=O)N2Cc3nccnc3C[C@@H]2C(=O)NO)cc1 |
| 1100 nM | Nc1cccc(S(=O)(=O)N2Cc3ccccc3C[C@@H]2C(=O)NO)c1 |
| 1500 nM | O=C(NO)[C@H]1Cc2nccnc2CN1S(=O)(=O)c1ccc(OCCO)cc1 |
| 160 nM | O=C(NO)[C@H]1Cc2cc(O)c(O)cc2CN1S(=O)(=O)c1cccs1 |

| IC50 | Compound |
| --- | --- |
| 990 nM | O=C(NO)[C@H]1Cc2cc(O)c(O)cc2CN1S(=O)(=O)c1ccc(OCCCc2ccccc2)cc1 |
| 630 nM | CCCOc1ccc(S(=O)(=O)N2Cc3cc(O)c(O)cc3C[C@@H]2C(=O)NO)cc1 |
| 820 nM | O=C(NO)[C@H]1Cc2cc(O)c(O)cc2CN1S(=O)(=O)c1ccc(Oc2cnccn2)cc1 |
| 630 nM | O=C(NO)[C@H]1Cc2nccnc2CN1S(=O)(=O)c1ccc(OCCCc2ccccc2)cc1 |
| 350 nM | COc1ccc(S(=O)(=O)N2Cc3nccnc3C[C@@H]2C(=O)NO)cc1 |
| 960 nM | O=C(NO)[C@H]1Cc2nccnc2CN1S(=O)(=O)c1cccs1 |
| 110 nM | O=C(NO)[C@H]1Cc2nccnc2CN1S(=O)(=O)c1ccc(Oc2cnccn2)cc1 |
| 1000 nM | CCOC(=O)COc1ccc(S(=O)(=O)N2Cc3nccnc3C[C@@H]2C(=O)NO)cc1 |
| 4500 nM | Nc1ccc2c(c1)CN(S(=O)(=O)c1ccc(Oc3ncccn3)cc1)[C@@H](C(=O)NO)C2 |
| 340 nM | O=C(NO)[C@H]1Cc2nccnc2CN1S(=O)(=O)c1ccc(Oc2ccncc2)cc1 |
| 100 nM | CSCCCOc1ccc(S(=O)(=O)N2Cc3nccnc3C[C@@H]2C(=O)NO)cc1 |
| 340 nM | O=C(NO)[C@H]1Cc2ccccc2CN1S(=O)(=O)c1cccs1 |
| 18000 nM | CN(C)CCCOc1ccc(S(=O)(=O)N2Cc3nccnc3C[C@@H]2C(=O)NO)cc1 |
| 280 nM | COc1ccc(S(=O)(=O)N2Cc3cc(NC(=O)CN)ccc3C[C@@H]2C(=O)NO)cc1 |
| 420 nM | CCCCOc1ccc(S(=O)(=O)N2Cc3ccccc3C[C@@H]2C(=O)NO)cc1 |
| 280 nM | COc1ccc(S(=O)(=O)N2Cc3ccccc3C[C@@H]2C(=O)NO)cc1 |

Second part, the compound before the results:

| Compound | IC50 |
| --- | --- |
| CC(C)COCCCOc1ccc(S(=O)(=O)N2Cc3nccnc3C[C@@H]2C(=O)NO)cc1 | 560 nM |
| O=C(NO)[C@H]1Cc2nccnc2CN1S(=O)(=O)c1ccc(Oc2ccc(Oc3ccccc3)cc2)cc1 | 6100 nM |
| O=C(NO)[C@H]1Cc2nccnc2CN1S(=O)(=O)c1ccc(C(F)(F)F)cc1 | 40000 nM |
| COCCCOc1ccc(S(=O)(=O)N2Cc3cc(N)ccc3C[C@@H]2C(=O)NO)cc1 | 39 nM |
| O=C(O)c1ccc(S(=O)(=O)N2Cc3nccnc3C[C@@H]2C(=O)NO)cc1 | 70000 nM |
| CCCOc1ccc(S(=O)(=O)N2Cc3nccnc3C[C@@H]2C(=O)NO)cc1 | 1000 nM |
| O=C(NO)[C@H]1Cc2nccnc2CN1S(=O)(=O)c1ccc(OCCCBr)cc1 | 600 nM |
| CS(=O)(=O)CCCOc1ccc(S(=O)(=O)N2Cc3nccnc3C[C@@H]2C(=O)NO)cc1 | 1800 nM |
| Nc1ccc2c(c1)CN(S(=O)(=O)c1ccc(Oc3ccccc3)cc1)[C@@H](C(=O)NO)C2 | 490 nM |
| C#Cc1ccc(S(=O)(=O)N2Cc3nccnc3C[C@@H]2C(=O)NO)cc1 | 130 nM |
| Nc1ccc(Oc2ccc(S(=O)(=O)N3Cc4nccnc4C[C@@H]3C(=O)NO)cc2)cc1 | 1000 nM |
| COc1ccc(S(=O)(=O)N2Cc3cc(N)ccc3C[C@@H]2C(=O)NO)cc1 | 190 nM |
| CCCCOCCCOc1ccc(S(=O)(=O)N2Cc3nccnc3C[C@@H]2C(=O)NO)cc1 | 260 nM |
| Cc1ccc(S(=O)(=O)N2Cc3nccnc3C[C@@H]2C(=O)NO)cc1 | 2700 nM |
| CCCCCCS(=O)(=O)N1Cc2nccnc2C[C@@H]1C(=O)NO | 4400 nM |
| COCCc1ccc(S(=O)(=O)N2Cc3nccnc3C[C@@H]2C(=O)NO)s1 | 3000 nM |
| CCOC(=O)CCCOc1ccc(S(=O)(=O)N2Cc3nccnc3C[C@@H]2C(=O)NO)cc1 | 1100 nM |
| Nc1ccc(S(=O)(=O)N2Cc3nccnc3C[C@@H]2C(=O)NO)cc1 | 1800 nM |
| COc1ccc(S(=O)(=O)N2Cc3cc(N(CC(=O)O)CC(=O)O)ccc3C[C@@H]2C(=O)NO)cc1 | 360 nM |
| Cc1ccccc1S(=O)(=O)N1Cc2nccnc2C[C@@H]1C(=O)NO | 12000 nM |
| CC(C)c1ccc(S(=O)(=O)N2Cc3ccccc3C[C@@H]2C(=O)NO)cc1 | 5500 nM |
| O=C(NO)[C@H]1Cc2ccccc2CN1S(=O)(=O)c1ccccc1 | 42 nM |
